Activity calls are given as the source filed them. The calls are words filed in the database; no cut-off is given here.
Key:
[1] = system: Enterococcus faecium; assay: Antimicrobial activity against Enterococcus faecium isolate 3 with AMP-CIP-CTX-ERY-GEN-LVX-SXT-TEC-VAN resistance phenotype assessed as time to kill at bactericidal concentration; type: functional
How it was run: (§1)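 Time-kill in 10 mM sodium phosphate buffer, pH 7.4: 1 × 10^7 CFU/ml mid-log clinical isolate (10 μl) exposed at 37°C to peptide at the 1.5-h bactericidal concentration or twofold that, in 100 μl. Samples taken from 2 min onward, plated on tryptone soy agar, CFU counted after 24 h at 37°C. Killing taken as ≥3 log10 CFU/ml drop.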

[2] = system: Acinetobacter baumannii; assay: Bactericidal activity against Acinetobacter baumannii isolate 3 with AMP-AMC-CFZ-CIP-IPM-SXT-TET-TOB resistance phenotype assessed as concentration required for >= 3 log10 CFU/ml reduction in viable bacteria in sodium phosphate buffer at pH 7.4 after 1.5 hrs by liquid microdilution assay; type: functional
How it was run: (§2)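 Clinical multidrug-resistant isolates grown to mid-log in tryptone soy broth and stored frozen. Exponential cells resuspended in 10 mM sodium phosphate buffer, pH 7.4, at 1 × 10^7 CFU/ml; 10 μl incubated with graded peptide concentrations in 100 μl at 37°C for 1.5 h. Plated on tryptone soy agar, CFU read after 24 h at 37°C. Peptide stocks in 20% ethanol.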

[3] = system: Enterococcus faecium; assay: Bactericidal activity against Enterococcus faecium isolate 5 with AMP-AMC-CIP-CLI-ERY-GEN-KAN-LVX-SXT-TEC-VAN resistance phenotype assessed as concentration required for >= 3 log10 CFU/ml reduction in viable bacteria in sodium phosphate buffer at pH 7.4 after 1.5 hrs by liquid microdilution assay; type: functional; how it was run: as §2
[4] = system: Stenotrophomonas maltophilia; assay: Bactericidal activity against Stenotrophomonas maltophilia isolate 4 with AMK-CAZ-CIP-FEP-IPM-SAM-TZP resistance phenotype assessed as concentration required for >= 3 log10 CFU/ml reduction in viable bacteria in sodium phosphate buffer at pH 7.4 after 1.5 hrs by liquid microdilution assay; type: functional; how it was run: as §2
[5] = system: Pseudomonas aeruginosa; assay: Bactericidal activity against Pseudomonas aeruginosa isolate 3 with AMP-CFZ-CTX-CIP-GEN-IPM-LVX-SXT-TET-TOB resistance phenotype assessed as concentration required for >= 3 log10 CFU/ml reduction in viable bacteria in sodium phosphate buffer at pH 7.4 after 1.5 hrs by liquid microdilution assay; type: functional; how it was run: as §2
[6] = system: Stenotrophomonas maltophilia; assay: Bactericidal activity against Stenotrophomonas maltophilia isolate 2 with AMK-CIP-CTX-IPM-MEM-SAM-TZP resistance phenotype assessed as concentration required for >= 3 log10 CFU/ml reduction in viable bacteria in 20% heat-inactivated human serum after 1.5 hrs by liquid microdilution assay; type: functional
How it was run: (§3)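 The buffer microdilution kill assay (1 × 10^7 CFU/ml mid-log cells, 10 μl in 100 μl, 37°C, 1.5 h, CFU on tryptone soy agar after 24 h) with serum added to 20% or 40% final. Serum was pooled from five healthy donors, clotted at room temperature, spun at 300 × g and heat-inactivated at 56°C for 30 min.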

[7] = system: Stenotrophomonas maltophilia; assay: Antimicrobial activity against Stenotrophomonas maltophilia isolate 2 with AMK-CIP-CTX-IPM-MEM-SAM-TZP resistance phenotype assessed as assessed as time to kill at twofold bactericidal concentration; type: functional; how it was run: as §1
[8] = system: Staphylococcus aureus; assay: Antimicrobial activity against Staphylococcus aureus isolate 1 with AMC-AMP-CIP-ERY-GEN-OXA-RIF resistance phenotype at twofold the bactericidal concentration within 30 mins; type: functional, organism-based; how it was run: as §1
[9] = system: Stenotrophomonas maltophilia; assay: Bactericidal activity against Stenotrophomonas maltophilia isolate 2 with AMK-CIP-CTX-IPM-MEM-SAM-TZP resistance phenotype assessed as concentration required for >= 3 log10 CFU/ml reduction in viable bacteria in sodium phosphate buffer at pH 7.4 after 1.5 hrs by liquid microdilution assay; type: functional; how it was run: as §2
[10] = system: Staphylococcus aureus; assay: Bactericidal activity against Staphylococcus aureus isolate 2 with AMC-AMP-CIP-ERY-GEN-LVX-OXA-RIF-TET resistance phenotype assessed as concentration required for >= 3 log10 CFU/ml reduction in viable bacteria in sodium phosphate buffer at pH 7.4 after 1.5 hrs by liquid microdilution assay; type: functional; how it was run: as §2
[11] = system: Enterococcus faecium; assay: Bactericidal activity against Enterococcus faecium isolate 6 with AMP-AMC-CLI-CRO-CTX-CIP-ERY-GEN-KAN-LVX-SXT-VAN resistance phenotype assessed as concentration required for >= 3 log10 CFU/ml reduction in viable bacteria in sodium phosphate buffer at pH 7.4 after 1.5 hrs by liquid microdilution assay; type: functional; how it was run: as §2
[12] = system: Enterococcus faecium; assay: Bactericidal activity against Enterococcus faecium isolate 3 with AMP-CIP-CTX-ERY-GEN-LVX-SXT-TEC-VAN resistance phenotype assessed as concentration required for >= 3 log10 CFU/ml reduction in viable bacteria in sodium phosphate buffer at pH 7.4 after 1.5 hrs by liquid microdilution assay; type: functional; how it was run: as §2
[13] = system: Acinetobacter baumannii; assay: Bactericidal activity against Acinetobacter baumannii isolate 2 with AMP-CFZ-CIP-LVX-PIP-SXT resistance phenotype assessed as concentration required for >= 3 log10 CFU/ml reduction in viable bacteria in sodium phosphate buffer at pH 7.4 after 1.5 hrs by liquid microdilution assay; type: functional; how it was run: as §2
[14] = system: Pseudomonas aeruginosa; assay: Antimicrobial activity against Pseudomonas aeruginosa isolate 1 with AMP-CFZ-CIP-CTX-CXM-GEN-LVX-SXT-TET resistance phenotype at twofold bactericidal concentration after 10 to 30 mins by time kill assay; type: functional, organism-based; how it was run: as §1
[15] = system: Acinetobacter baumannii; assay: Antimicrobial activity against Acinetobacter baumannii isolate 3 with AMP-AMC-CFZ-CIP-IPM-SXT-TET-TOB resistance phenotype assessed as time to kill at bactericidal concentration; type: functional; how it was run: as §1
[16] = system: Enterococcus faecium; assay: Bactericidal activity against Enterococcus faecium isolate 3 with AMP-CIP-CTX-ERY-GEN-LVX-SXT-TEC-VAN resistance phenotype assessed as concentration required for >= 3 log10 CFU/ml reduction in viable bacteria in 20% heat-inactivated human serum after 1.5 hrs by liquid microdilution assay; type: functional; how it was run: as §3
[17] = system: Pseudomonas aeruginosa; assay: Antimicrobial activity against Pseudomonas aeruginosa isolate 1 with AMP-CFZ-CIP-CTX-CXM-GEN-LVX-SXT-TET resistance phenotype at bactericidal concentration after 30 mins by time kill assay; type: functional, organism-based; how it was run: as §1
[18] = system: Staphylococcus aureus; assay: Bactericidal activity against Staphylococcus aureus isolate 3 with AMC-AMP-CIP-ERY-GEN-LVX-OXA resistance phenotype assessed as concentration required for >= 3 log10 CFU/ml reduction in viable bacteria in sodium phosphate buffer at pH 7.4 after 1.5 hrs by liquid microdilution assay; type: functional; how it was run: as §2
[19] = system: Staphylococcus aureus; assay: Bactericidal activity against Staphylococcus aureus isolate 1 with AMC-AMP-CIP-ERY-GEN-OXA-RIF resistance phenotype assessed as concentration required for >= 3 log10 CFU/ml reduction in viable bacteria in sodium phosphate buffer at pH 7.4 after 1.5 hrs by liquid microdilution assay; type: functional; how it was run: as §2
[20] = system: Pseudomonas aeruginosa; assay: Bactericidal activity against Pseudomonas aeruginosa isolate 1 with AMP-CFZ-CIP-CTX-CXM-GEN-LVX-SXT-TET resistance phenotype assessed as concentration required for >= 3 log10 CFU/ml reduction in viable bacteria in sodium phosphate buffer at pH 7.4 after 1.5 hrs by liquid microdilution assay; type: functional; how it was run: as §2
[21] = system: Stenotrophomonas maltophilia; assay: Bactericidal activity against Stenotrophomonas maltophilia isolate 1 with AMK-CIP-CTX-IPM-MEM-SAM-TZP resistance phenotype assessed as concentration required for >= 3 log10 CFU/ml reduction in viable bacteria in sodium phosphate buffer at pH 7.4 after 1.5 hrs by liquid microdilution assay; type: functional; how it was run: as §2
[22] = system: Acinetobacter baumannii; assay: Bactericidal activity against Acinetobacter baumannii isolate 3 with AMP-AMC-CFZ-CIP-IPM-SXT-TET-TOB resistance phenotype assessed as concentration required for >= 3 log10 CFU/ml reduction in viable bacteria in 20% heat-inactivated human serum after 1.5 hrs by liquid microdilution assay; type: functional; how it was run: as §3
[23] = system: Acinetobacter baumannii; assay: Bactericidal activity against Acinetobacter baumannii isolate 1 with AMP-AMC-CFZ-CIP-IPM-LVX-PIP-SXT-TET resistance phenotype assessed as concentration required for >= 3 log10 CFU/ml reduction in viable bacteria in sodium phosphate buffer at pH 7.4 after 1.5 hrs by liquid microdilution assay; type: functional; how it was run: as §2
[24] = system: Pseudomonas aeruginosa; assay: Bactericidal activity against Pseudomonas aeruginosa isolate 2 with AMP-CFZ-CIP-CTX-CXM-GEN-LVX-IPM-MEM-SXT-TET resistance phenotype assessed as concentration required for >= 3 log10 CFU/ml reduction in viable bacteria in sodium phosphate buffer at pH 7.4 after 1.5 hrs by liquid microdilution assay; type: functional; how it was run: as §2
[25] = system: Staphylococcus aureus; assay: Bactericidal activity against Staphylococcus aureus isolate 1 with AMC-AMP-CIP-ERY-GEN-OXA-RIF resistance phenotype assessed as concentration required for >= 3 log10 CFU/ml reduction in viable bacteria in 20% heat-inactivated human serum after 1.5 hrs by liquid microdilution assay; type: functional; how it was run: as §3
[26] = system: Pseudomonas aeruginosa; assay: Bactericidal activity against Pseudomonas aeruginosa isolate 1 with AMP-CFZ-CIP-CTX-CXM-GEN-LVX-SXT-TET resistance phenotype assessed as concentration required for >= 3 log10 CFU/ml reduction in viable bacteria in 20% heat-inactivated human serum after 1.5 hrs by liquid microdilution assay; type: functional; how it was run: as §3
[27] = system: Enterococcus faecium; assay: Antimicrobial activity against Enterococcus faecium isolate 3 with AMP-CIP-CTX-ERY-GEN-LVX-SXT-TEC-VAN resistance phenotype assessed as time to kill at twofold the bactericidal concentration; type: functional, organism-based; how it was run: as §1

## H-FFPVIGRILNGIL-NH2 [TEMPORIN G]
[1]
  Time: 5 min
[2]
  Activity: 6 µM
[3]
  Activity: 6 µM
[4]
  Activity: >96 µM
[5]
  Activity: 48 µM
[6]
  Activity: >192 µM
[7]
  Time: 2 min
[8]
  Activity: Active
[9]
  Activity: 3 µM
[10]
  Activity: 12 µM
[11]
  Activity: 6 µM
[12]
  Activity: 6 µM
[13]
  Activity: 6 µM
[14]
  Activity: Active
[15]
  Time: >=30 min
[16]
  Activity: 48 µM
[17]
  Activity: inactive
[18]
  Activity: 12 µM
[19]
  Activity: 24 µM
[20]
  Activity: 48 µM
[21]
  Activity: 12 µM
[22]
  Activity: >193 µM
[23]
  Activity: 12 µM
[24]
  Activity: 48 µM
[25]
  Activity: 96 µM
[26]
  Activity: >194 µM
[27]
  Activity: inactive

— ChEMBL document CHEMBL1151458, “Comparative analysis of the bactericidal activities of amphibian peptide analogues against multidrug-resistant nosocomial bacterial strains” (2008)
